According to publication PMC8842081 (The Journal of Biological Chemistry, 2022):
“Also recorded” adds a separate entry of the source. Where no end group is shown, it is not given here.

Columns and labels:
RSPO2–BMPR1A interaction = test: Cell surface–binding assay, RSPO2-AP on BMPR1A-transfected HEK293T cells; assay type: cell-based, human; conditions: for RSPO2 binding to BMPR1A transfected cells / RSPO2–BMPR1A binding after long-term dendrimer treatment: 20 μM dendrimer; for RSPO2 binding to BMPR1A transfected cells: n = 3; for RSPO2–BMPR1A binding after long-term dendrimer treatment: 16 h
How it was run: (§1)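 HEK293T cells were transfected with BMPR1A-HA or LGR4. They were incubated with RSPO2-AP or RSPO3-AP conditioned medium from transiently transfected HEK293T cells, plus 20 μM dendrimer or 50 μM monomeric peptide, for 3 h or 16 h. Surface-bound AP was developed with BM-Purple chromogenic substrate, then imaged and quantified.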

[1] = target: RSPO2^TSP1–BMPR1A^ECD interaction (Homo sapiens, UniProt P36894); test: In vitro competitive binding assay; conditions: for reduction of RSPO2^TSP1–BMPR1A^ECD interaction: 100 μM monomeric peptide, 3 h, AP activity, n = 2 to 3 experimental replicates
Sequence of RSPO2^TSP1–BMPR1A^ECD interaction (P36894 24-152 limits assumed): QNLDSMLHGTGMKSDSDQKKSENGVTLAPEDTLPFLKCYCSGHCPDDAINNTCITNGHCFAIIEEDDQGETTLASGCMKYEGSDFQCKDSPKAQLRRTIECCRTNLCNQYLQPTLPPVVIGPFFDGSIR
How it was run: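 Plates were coated overnight at 4 °C with 1 to 2 μg anti-HA and blocked 1 h in 5% BSA/TBST. HA-RSPO2 TSP1 conditioned medium was captured overnight. AP-BMPR1A ECD was then added for 3 h with 100 μM monomeric peptide (Cys→Ser; in DPBS pH 7.4) or a peptide concentration series. After TBST washes, bound AP was read with chemiluminescent substrate, and IC50 was fitted.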

[2] = tested on: Xenopus tropicalis embryos; test: Xenopus embryo blastocoel microinjection, phenotype; assay type: in vivo; conditions: 20 nl of 50 μM dendrimer into blastocoel at stage 9
How it was run: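 X. tropicalis embryos from in vitro fertilization received 20 nl of 50 μM dendrimer in PBS into the blastocoel at stage 9, with bmp4 mRNA at the 4-cell stage as comparator. Embryos were cultured to tailbud stage 28 and scored blind for head size and ventral structures across two independent experiments.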

[3] = tested on: pSmad1 in THP-1 AML cells; test: Western blot of pSmad1 in THP-1 cells; assay type: cell-based, human; conditions: 3 days
How it was run: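 THP-1 cells were exposed for 3 days to 0.5 μM unmodified or N-PEG dendrimer, or 2.0 μM C-PEG dendrimer. Lysis was in Triton or RIPA buffer with protease inhibitors, followed by boiling in Laemmli/β-mercaptoethanol at 95 °C for 5 min. SDS-PAGE immunoblots were probed for phospho-Smad1 against total Smad1 and developed by ECL.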

[4] = tested on: BMPR1A-HA membrane staining in H1581 cells; test: Immunofluorescence of BMPR1A-HA membrane localization in H1581 cells; assay type: cell-based, human; conditions: H1581 transfected with BMPR1A-HA, 0.5 μM dendrimer, 3 days
[5] = tested on: BMP signaling (Vent2 reporter); test: BMP-responsive Vent2 reporter assay in Xenopus embryos; assay type: in vivo, Xenopus tropicalis; conditions: 20 nl of 50 μM dendrimer at stage 9, firefly normalized to Renilla
How it was run: (§2)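 X. tropicalis embryos were co-injected at the 2-cell stage with 200 pg Vent-Luc (BMP) or Topflash (WNT) plus 100 pg Renilla-TK plasmid. At stage 9, 20 nl of 50 μM dendrimer in PBS went into the blastocoel; controls were bmp4 mRNA or lrp6 morpholino. Three pools of four embryos each were lysed at stage 14 to 15 for dual luciferase, firefly normalized to Renilla. Unpaired t test or one-way ANOVA.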

THP-1 cells = test: Flow cytometry of CD11B^+ THP-1 cells; assay type: cell-based, human; conditions: THP-1, 3 days, 0.5/1.0/1.5 μM nonmodified, 2.0/3.0 μM N-PEG, 3.0/4.0 μM C-PEG dendrimer
RSPO3 binding to BMPR1A = test: Cell surface–binding assay, RSPO3-AP on BMPR1A-transfected HEK293T cells; assay type: cell-based, human; conditions: 20 μM non-PEGylated dendrimer, 3 h; n = 3
How it was run: as §1

LGR4 = test: Cell surface–binding assay, RSPO2-AP on LGR4-transfected HEK293T cells; assay type: cell-based, human; conditions: 20 μM dendrimer, 3 h
How it was run: as §1

pSmad1 in H1581 cells = test: Western blot of pSmad1 in H1581 cells; assay type: cell-based, human; conditions: H1581 (elevated RSPO2), 0.5 μM dendrimer, 3 days
[6] = tested on: WNT-mediated activation of β-catenin in H1581 cells; test: Western blot of activated β-catenin in H1581 cells treated with WNT3A; assay type: cell-based, human; conditions: 0.5 μM dendrimer
[7] = tested on: BMP target gene expression (sizzled); test: Whole-mount in situ hybridization of sizzled in Xenopus gastrulae; assay type: in vivo, Xenopus tropicalis; conditions: 20 nl of 50 μM dendrimer at stage 9, gastrulae stage 11
How it was run: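 X. tropicalis embryos were injected at stage 9 into the blastocoel with 20 nl of 50 μM dendrimer in PBS; bmp4 mRNA injected radially at the 4-cell stage served as control. Embryos were fixed at gastrula stage 11 and processed by whole-mount in situ hybridization with a digoxigenin-labeled antisense sizzled probe. The sizzled-expressing area was quantified, pooled from two independent experiments.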

[8] = tested on: P38 MAPK and P44/42 MAPK phosphorylation in HEPG2 cells; test: Western blot of pP38 and pP44/42 MAP kinases in HEPG2 cells; assay type: cell-based, human; conditions: HEPG2, BMP4 + RSPO2, 0.5 μM dendrimer, 1 h, starved overnight
[9] = tested on: WNT signaling (TopFlash reporter); test: WNT-responsive TopFlash reporter assay in Xenopus embryos; assay type: in vivo, Xenopus tropicalis; conditions: 20 nl of 50 μM dendrimer at stage 9, firefly normalized to Renilla
How it was run: as §2

[10] = tested on: BMP4 signaling (pSmad1) in HEPG2 cells; test: Western blot of pSmad1 in HEPG2 cells; assay type: cell-based, human
[11] = 0.5 μM nonmodified or N-PEG dendrimer

In the case of “PEG-RW: RW peptide mini-PEGylated at both N and C termini ({mini‑PEG}-RNNRTSGFKW-{mini‑PEG})”, the “inhibition of RSPO2-AP binding to BMPR1A-transfected cells, short-term” value (RSPO2–BMPR1A interaction; 50 μM PEGylated monomeric peptide, 3 h) is reported as “inhibited RSPO2–BMPR1A interaction”.

With DTILSPTIAE [DE] the “reduction of RSPO2^TSP1–BMPR1A^ECD interaction” value (“reduction” for short) [1] was “greater than 50%”.

With “(PEG-KMTMR)8-Lys4-Lys2-Lys-β-Ala [N-PEG KR^d]” the “RSPO2 binding to BMPR1A transfected cells” value (RSPO2–BMPR1A interaction; 3 h) was “no effect”.

With “(PEG-RNNRTSGFKW)8-Lys4-Lys2-Lys-β-Ala [N-PEG RW^d]” the “RSPO2 binding to BMPR1A transfected cells” value (RSPO2–BMPR1A interaction; 3 h) was “abolished RSPO2 binding” and the “RSPO2–BMPR1A binding after long-term dendrimer treatment” value (RSPO2–BMPR1A interaction) was “completely disrupt RSPO2–BMPR1A binding”.

For KMTMR [KR], the embryotoxicity [2] was “no embryotoxicity”, the “pSmad1 induction in THP-1 cells” value [3, 11] was “but not KR^d treatment” and the “RSPO2 binding to BMPR1A transfected cells” value (RSPO2–BMPR1A interaction; 3 h) was “no effect”. The “increase in the number of cells showing BMPR1A-HA membrane staining” value [4] was “but not KR^d treatment” and the “effect on RSPO2–BMPR1A interaction in vitro (Fig. S2A)” value ([1]; peptide treatment, concentration not given) was “did not affect RSPO2–BMPR1A interaction”.

In the case of SRRSKMTMRHSPG [SG], the “reduction” value [1] is reported as “greater than 50%”.

With RNNRTSGFKW [RW] the “endogenous BMP signaling (Vent2 reporter)” value [5] was “enhanced endogenous BMP signaling”, the “induction of the number of CD11B^+ cells” value (THP-1 cells) was ~10 fold and the “RSPO3 binding to BMPR1A transfected cells” value (RSPO3 binding to BMPR1A) was “unable to abolish RSPO3 binding”. For the same substance, the “RSPO2 binding to LGR4 transfected cells” value (LGR4) was “without affecting LGR4 binding”, the “phosphorylation of Smad1” value (pSmad1 in H1581 cells) was “increased phosphorylation of Smad1” and the “WNT-mediated activation of β-catenin” value [6] was “no effect”. The sizzled expression [7] was “expanded BMP target gene expression (sizzled) toward the dorsal side”, the embryotoxicity ([2]; listed as RW^d) was “no Xenopus embryotoxicity” and the “rescue of RSPO2-mediated decrease of pP38 and pP44/42 levels” value [8] was “rescued the RSPO2-mediated decrease of pP38 and pP44/42 levels”. The “WNT signaling (TopFlash reporter)” value [9] was “no effect on WNT signaling”, the “pSmad1 induction in THP-1 cells” value [3, 11] was “induced pSmad1” and the “RSPO2 binding to BMPR1A transfected cells” value (RSPO2–BMPR1A interaction; 3 h) was “abolished RSPO2 binding”. The “RSPO2–BMPR1A binding after long-term dendrimer treatment” value (RSPO2–BMPR1A interaction) was “completely disrupt RSPO2–BMPR1A binding”, the “increase in the number of cells showing BMPR1A-HA membrane staining” value [4] was “approximately threefold” and the “pSmad1 level without simultaneous treatment of RSPO2” value ([10]; HEPG2, 0.5 μM dendrimer, 3 days) was “no effect on pSmad1 level”. For the same substance, the “rescue of RSPO2-mediated decrease of pSmad1 levels” value ([10]; HEPG2, BMP4 + RSPO2, 0.5 μM dendrimer, 1 h, starved 3 h) was “rescued the RSPO2-mediated”, the “rescue of RSPO3-mediated decrease of pSmad1 levels” value ([10]; HEPG2, BMP4 + RSPO3, 0.5 μM dendrimer, 1 h, starved 3 h) was “not the RSPO3-mediated decrease of pSmad1 levels” and the “reduction” value [1] was “strongest inhibition; also recorded: greater than 50%”.

With “(RNNRTSGFKW-PEG)8-Lys4-Lys2-Lys-β-Ala [C-PEG RW^d]” the “pSmad1 induction in THP-1 cells” value ([3]; 2.0 μM C-PEG dendrimer) was “Elevated pSmad1 levels”.
